Data as given in ChEMBL document CHEMBL5038582, “Adamantyl Isothiocyanates as Mutant p53 Rescuing Agents and Their Structure-Activity Relationships” (J Med Chem, 2021).
Each block holds one compound with its values, some of them ahead of it. Active and inactive are the calls of the source. The rule behind the calls is not given here.

Columns and labels:
MDA-MB-231 [1] = assay: Antiproliferative activity against human MDA-MB-231 cells expressing p53 R280K mutant assessed as inhibition of cell growth at 10 to 50 uM incubated for 24 to 72 hrs by WST-1 assay; assay type: functional, cell-based; details: dose 10-50 µM, time 24-72 hrs
Procedure, shortened: (§1)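 WST-1 proliferation assay. Compound diluted in DMSO so that 10 μl of stock in 1 ml of cells (40,000 cells/ml) gives the test concentration at 1% DMSO. Cells plated at 4,000/well in duplicate and incubated at 37 °C for 24 h or 72 h. Result given as % of the 1% DMSO control.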

[2] = Octanol-water partition coefficient, logP of the compound by HPLC-MS analysis; assay type: physicochemical; details: for logP: 18 h
Procedure, shortened: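 Compound (10 µL of 10 mM DMSO stock) added to 0.5 mL octanol plus 0.5 mL sodium phosphate buffer pH 7.4. Stirred 18 h, centrifuged 2 h at 3600 rpm. Concentration in each phase measured by LC-MS on a C18 column.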

MDA-MB-231 [3] = assay: Antiproliferative activity against human MDA-MB-231 cells expressing p53 R280K mutant assessed as inhibition of cell growth incubated for 24 hrs by WST-1 assay; assay type: functional, cell-based; details: MDA-MB-231, 24 h
Procedure, shortened: (§2)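 WST-1 proliferation assay. Compound diluted in DMSO and added to cells at 1% DMSO final. 4,000 cells/well in duplicate; DMSO-only wells as control, cell-free medium wells for background.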

MDA-MB-231 [4] = assay: Antiproliferative activity against human MDA-MB-231 cells expressing p53 R280K mutant assessed as inhibition of cell growth incubated for 72 hrs by WST-1 assay; assay type: functional, cell-based; details: MDA-MB-231, 72 h; procedure, shortened: as §2
MDA-MB-231 [5] = assay: Antiproliferative activity against human MDA-MB-231cells expressing p53 R280K mutant assessed as inhibition of cell growth at 10 to 50 uM incubated for 24 hrs by WST-1 assay; assay type: functional, cell-based; details: dose 10-50 µM; procedure, shortened: as §1
MCF7 [6] = assay: Antiproliferative activity against human MCF7 cells expressing WT p53 assessed as inhibition of cell growth at 10 to 50 uM incubated for 24 to 72 hrs by WST-1 assay; assay type: functional, cell-based; details: dose 10-50 µM, time 24-72 hrs; procedure, shortened: as §1
MDA-MB-231 [7] = assay: Induction of apoptosis in human MDA-MB-231 cells expressing p53 R280K mutant assessed fold increase in number of Annexin-V stained cells at 6 to 12 uM incubated for 24 hrs by AnnexinV-FITC and PI staining based flow cytometry relative to control; assay type: functional; details: dose 6-12 µM
Procedure, shortened: (§3)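 24 h treatment, DMSO control. Cells scraped, washed in PBS, then given fluorochrome-conjugated Annexin V for 15 min at RT in the dark, followed by PI (0.1 µg/ml) in binding buffer. Read by flow cytometry on LSRFortessa. Annexin V-positive cells expressed relative to the DMSO control.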

MDA-MB-468 [8] = assay: Induction of apoptosis in human MDA-MB-468 cells expressing p53 R273H mutant assessed fold increase in number of Annexin-V stained cells at 6 to 12 uM incubated for 24 hrs by AnnexinV-FITC and PI staining based flow cytometry relative to control; assay type: functional; details: dose 6-12 µM; procedure, shortened: as §3
MCF7 [9] = assay: Induction of apoptosis in human MCF-7 cells expressing wild type p53 assessed increase in number of Annexin-V stained cells at 6 to 12 uM incubated for 24 hrs by AnnexinV-FITC and PI staining based flow cytometry; assay type: functional, cell-based; details: dose 6-12 µM; procedure, shortened: as §3
MDA-MB-468 [10] = assay: Downregulation of p53 R273H mutant expression in human MDA-MB-468 cells at 6 to 12 uM measured after 24 hrs by immunoblot analysis; assay type: functional, cell-based; details: dose 6-12 µM
Procedure, shortened: (§4)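 24 h exposure to 6 or 12 μM, DMSO control. Lysis in Tris pH 8.0/NaCl/glycerol/NP-40/EDTA buffer with protease inhibitors. 20 µg (MDA-MB-231, MDA-MB-468) or 50 µg (MCF-7) of lysate run on 4-12% SDS-PAGE. Blot probed with p53 DO-1, GAPDH used for reprobe/loading. Triplicate experiments.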

MCF7 [11] = assay: Downregulation of p53 expression in human MCF7 cells at 6 to 12 uM measured after 24 hrs by immunoblot analysis; assay type: functional, cell-based; details: dose 6-12 µM; procedure, shortened: as §4
MDA-MB-231 [12] = assay: Downregulation of p53 R280K mutant expression in human MDA-MB-231 cells at 6 to 12 uM measured after 24 hrs by immunoblot analysis; details: dose 6-12 µM
MDA-MB-231 [13] = assay: Induction of apoptosis in human MDA-MB-231 cells expressing p53 R280K mutant assessed increase in number of Annexin-V stained cells at 6 to 12 uM incubated for 24 hrs by AnnexinV-FITC and PI staining based flow cytometry; assay type: functional, cell-based; details: dose 6-12 µM; procedure, shortened: as §3
MDA-MB-468 [14] = assay: Induction of apoptosis in human MDA-MB-468 cells expressing p53 R273H mutant assessed increase in number of Annexin-V stained cells at 6 to 12 uM incubated for 24 hrs by AnnexinV-FITC and PI staining based flow cytometry; assay type: functional, cell-based; details: dose 6-12 µM; procedure, shortened: as §3
MDA-MB-468 [15] = assay: Antiproliferative activity against human MDA-MB-468 cells expressing p53 R273H mutant assessed as inhibition of cell growth at 10 to 50 uM incubated for 24 to 72 hrs by WST-1 assay; assay type: functional, cell-based; details: dose 10-50 µM, time 24-72 hrs; procedure, shortened: as §1
MDA-MB-231 [16] = assay: Antiproliferative activity against human MDA-MB-231 cells expressing p53 R280K mutant assessed as inhibition of cell growth at 24 to 48 uM incubated for 72 hrs by WST-1 assay; assay type: functional; details: dose 24-48 µM; procedure, shortened: as §1
MDA-MB-231 [17] = assay: Induction of apoptosis in human MDA-MB-231 cells expressing p53 R280K mutant assessed as decrease in level of uncleaved caspase 3 level at 6 to 12 uM measured after 24 hrs by western blotting analysis; assay type: functional, cell-based; details: dose 6-12 µM
Procedure, shortened: (§5)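 Cells treated with DMSO or compound at 6 or 12 µM for 24 h, then lysed in Tris-Cl pH 8.0/NaCl/glycerol/NP-40/EDTA buffer with protease inhibitors. 100 µg lysate resolved on 4-12% SDS-PAGE and blotted to PVDF. Probed with anti-PARP or anti-caspase 3, then HRP secondary and ECL. GAPDH reprobe as control.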

MDA-MB-468 [18] = assay: Induction of apoptosis in human MDA-MB-468 cells expressing p53 R273H mutant assessed as decrease in level of uncleaved caspase 3 level at 6 to 12 uM measured after 24 hrs by western blotting analysis; assay type: functional, cell-based; details: dose 6-12 µM; procedure, shortened: as §5
MCF7 [19] = assay: Induction of apoptosis in human MCF7 cells expressing wild type p53 assessed as decrease in level of uncleaved PARP1 level at 6 to 12 uM measured after 24 hrs by western blotting analysis; assay type: functional, cell-based; details: dose 6-12 µM; procedure, shortened: as §5
MCF7 [20] = assay: Induction of apoptosis in human MCF7 cells expressing wild type p53 assessed as increase in cleaved PARP1 level at 6 to 12 uM measured after 24 hrs by western blotting analysis; assay type: functional, cell-based; details: dose 6-12 µM; procedure, shortened: as §5
MDA-MB-231 [21] = assay: Induction of apoptosis in human MDA-MB-231 cells expressing p53 R280K mutant assessed as increase in level of cleaved PARP1 level at 6 to 12 uM measured after 24 hrs by western blotting analysis; assay type: functional, cell-based; details: dose 6-12 µM; procedure, shortened: as §5
MDA-MB-468 [22] = assay: Induction of apoptosis in human MDA-MB-468 cells expressing p53 R273H mutant assessed as increase in level of cleaved PARP1 level at 6 to 12 uM measured after 24 hrs by western blotting analysis; assay type: functional, cell-based; details: dose 6-12 µM; procedure, shortened: as §5
MCF7 [23] = assay: Upregulation of p53 expression in human MCF7 cells at 6 to 12 uM measured after 24 hrs by immunoblot analysis; assay type: functional, cell-based; details: dose 6-12 µM
Procedure, shortened: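 Cells treated with DMSO or compound at 6 or 12 µM for 24 h and lysed. 50 µg MCF-7 lysate resolved by SDS-PAGE and probed with p53 DO-1 antibody. Reprobed with anti-GAPDH as loading control. Run in triplicate.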

SMILES: CCCC(CN=C=S)C1C2CC3CC(C2)CC1C3 (stereo not drawn)
- Activity (MDA-MB-231 [1]): inactive
- logP [2]: 6.77

SMILES: S=C=NCCC12CC3CC(CC(C3)C1)C2
- IC50 (MDA-MB-231 [3]): 24 µM
- IC50 (MDA-MB-231 [4]): 12 µM
- Activity (MDA-MB-231 [5]): Dose-Dependent Effect
- Activity (MCF7 [6]): inactive
- fold change (FC) (MDA-MB-231 [7]): 2
- fold change (FC) (MDA-MB-468 [8]): 2
- Activity (MCF7 [9]): inactive
- inhibition (MDA-MB-468 [10]): Active
- inhibition (MCF7 [11]): inactive
- p53 R280K downregulation (active/not active) (MDA-MB-231 [12]): Active

- logP at 18 h [2]: 3.73
SMILES: O=C1CNC(=S)N1CCC12CC3CC(CC(C3)C1)C2
- Activity (MDA-MB-231 [1]): inactive
- Activity (MCF7 [6]): inactive
- Activity (MDA-MB-231 [13]): inactive
- Activity (MCF7 [9]): inactive
- Activity (MDA-MB-468 [14]): inactive
- inhibition (MDA-MB-468 [10]): inactive
- inhibition (MCF7 [11]): inactive
- Activity (MDA-MB-468 [15]): inactive
- p53 R280K downregulation (active/not active) (MDA-MB-231 [12]): inactive

SMILES: S=C=NC1C2CC3CC(C2)CC1C3 (stereo not drawn)
- Activity (MDA-MB-231 [1]): inactive

SMILES: CC12CC3CC(C)(C1)CC(N=C=S)(C3)C2
- Activity (MDA-MB-231 [1]): inactive

SMILES: S=C=NC12CC3CC(CC(C3)C1)C2
- Activity (MDA-MB-231 [1]): inactive
- Activity (MDA-MB-231 [13]): inactive
- Activity (MCF7 [9]): inactive
- Activity (MDA-MB-468 [14]): inactive
- inhibition (MDA-MB-468 [10]): inactive
- inhibition (MCF7 [11]): inactive
- p53 R280K downregulation (active/not active) (MDA-MB-231 [12]): inactive

- IC50 (MDA-MB-231 [3]): 24 µM
SMILES: S=C=NCC12CC3CC(CC(C3)C1)C2
- inhibition (INH) (MDA-MB-231 [16]): 50%
- Activity (MDA-MB-231 [5]): Dose-Dependent Effect
- Activity (MCF7 [6]): Active
- fold change (FC) (MDA-MB-231 [7]): 2
- fold change (FC) (MDA-MB-468 [8]): 2
- Activity (MCF7 [9]): inactive
- inhibition (MDA-MB-468 [10]): Active
- inhibition (MCF7 [11]): inactive
- p53 R280K downregulation (active/not active) (MDA-MB-231 [12]): Active

SMILES: S=C=NCCc1ccccc1
- Activity (MDA-MB-231 [1]): Active
- Activity (MCF7 [6]): Active
- Activity (MDA-MB-231 [17]): Active
- Activity (MDA-MB-468 [18]): Active
- Activity (MCF7 [19]): Active
- Activity (MCF7 [20]): Active
- inhibition (MDA-MB-468 [10]): Active
- Activity (MDA-MB-231 [21]): Active
- Activity (MDA-MB-468 [22]): Active
- Activity (MCF7 [23]): Active
- p53 R280K downregulation (active/not active) (MDA-MB-231 [12]): Active

SMILES: CC(N=C=S)C12CC3CC(CC(C3)C1)C2 (stereo not drawn)
- Activity (MDA-MB-231 [1]): inactive

SMILES: C1C2CC3CC1CC(C2)C3
- Activity (MDA-MB-231 [1]): inactive
- Activity (MCF7 [6]): inactive
- Activity (MDA-MB-468 [15]): inactive

SMILES: CC(C)(COC12CC3CC(CC(C3)C1)C2)N=C=S
- Activity (MDA-MB-231 [1]): inactive

SMILES: S=C=Nc1ccc(C23CC4CC(CC(C4)C2)C3)cc1
- Activity (MDA-MB-231 [5]): Dose-Dependent Effect
- logP [2]: 6.34

SMILES: O=C(CC12CC3CC(CC(C3)C1)C2)N=C=S
- Activity (MDA-MB-231 [1]): inactive
- logP [2]: 3.73

SMILES: S=C=NCCOC12CC3CC(CC(C3)C1)C2
- Activity (MDA-MB-231 [1]): inactive
- logP at 18 h [2]: 3.73
